Assay results from ChEMBL document CHEMBL1152649, “Synthesis, cytotoxicity and human telomerase inhibition activities of a series of 1,2-heteroannelated anthraquinones and anthra[1,2-d]imidazole-6,11-dione homologues” (2009).

Experiments:
Assay type in all cases: functional
MDA-MB-468 = assay: Antiproliferative activity against human MDA-MB-468 cells assessed as cell growth at 10 uM; conditions: read-out: Activity
Method in brief: (§1)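 NCI 60 cell line panel, single-dose screen (10^-5 M) run by the developmental therapeutics program protocol. Results are given as growth percent of treated cells relative to untreated control cells for each line.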

IGROV-1 = assay: Antiproliferative activity against human IGROV1 cells assessed as cell growth at 10 uM; conditions: read-out: Activity; method in brief: as §1
RXF 393 [1] = assay: Antiproliferative activity against human RXF393 cells assessed as cell growth at 10 uM; conditions: read-out: Activity; method in brief: as §1
MDA-MB-231 = assay: Growth inhibition of human MDA-MB-231 cells
Method in brief: (§2)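 NCI 60 cancer cell line screen run per the Developmental Therapeutics Program protocol. Dose–response curves were plotted against log10 drug concentration for each cell line within its subpanel, and mean graph midpoint values were calculated.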

BT-549 = assay: Growth inhibition of human BT549 cells; method in brief: as §2
K562 = assay: Growth inhibition of human K562 cells; method in brief: as §2
MOLT-4 = assay: Growth inhibition of human MOLT4 cells; method in brief: as §2
A549 = assay: Growth inhibition of human A549 cells; method in brief: as §2
EKVX = assay: Growth inhibition of human EKVX cells; method in brief: as §2
HOP-92 = assay: Growth inhibition of human HOP92 cells; method in brief: as §2
NCI-H226 = assay: Growth inhibition of human NCI-H226 cells; method in brief: as §2
NCI-H23 = assay: Growth inhibition of human NCI-H23 cells; method in brief: as §2
NCI-H460 = assay: Growth inhibition of human NCI-H460 cells; method in brief: as §2
HCC 2998 = assay: Growth inhibition of human HCC2998 cells; method in brief: as §2
HCT-116 = assay: Growth inhibition of human HCT116 cells; method in brief: as §2
HT-29 = assay: Growth inhibition of human HT-29 cells; method in brief: as §2
KM12 = assay: Growth inhibition of human KM12 cells; method in brief: as §2
SW-620 = assay: Growth inhibition of human SW620 cells
Method in brief: (§3)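 Assayed in the NCI 60 human cancer cell line panel under the Developmental Therapeutics Program protocol. For each line, dose–response curves were plotted against log10 drug concentration. In the one-dose screen at 10^-5 M, growth was given as percent of untreated control cells, and mean graph midpoint values were averaged.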

SF-268 = assay: Growth inhibition of human SF268 cells; method in brief: as §3
SF-295 = assay: Growth inhibition of human SF295 cells; method in brief: as §3
SF-539 = assay: Growth inhibition of human SF539 cells; method in brief: as §3
SNB-19 = assay: Growth inhibition of human SNB19 cells; method in brief: as §3
SNB-75 = assay: Growth inhibition of human SNB75 cells; method in brief: as §3
LOX IMVI = assay: Growth inhibition of human LOXIMVI cells; method in brief: as §2
M14 = assay: Growth inhibition of human M14 cells; method in brief: as §2
SK-MEL-2 = assay: Growth inhibition of human SK-MEL-2 cells; method in brief: as §3
SK-MEL-28 = assay: Growth inhibition of human SK-MEL-28 cells; method in brief: as §3
UACC-62 = assay: Growth inhibition of human UACC62 cells; method in brief: as §3
OVCAR-3 = assay: Growth inhibition of human OVCAR-3 cells; method in brief: as §2
OVCAR-5 = assay: Growth inhibition of human OVCAR5 cells; method in brief: as §2
OVCAR-8 = assay: Growth inhibition of human OVCAR8 cells; method in brief: as §2
NCI/ADR-RES = assay: Growth inhibition of human NCI/ADR-RES cells; method in brief: as §2
SK-OV-3 = assay: Growth inhibition of human SKOV3 cells; method in brief: as §3
ACHN = assay: Growth inhibition of human ACHN cells; method in brief: as §2
CAKI-1 = assay: Growth inhibition of human Caki1 cells; method in brief: as §2
RXF 393 [2] = assay: Growth inhibition of human RXF393 cells; method in brief: as §3
SN12C = assay: Growth inhibition of human SN12C cells; method in brief: as §3
TK-10 = assay: Growth inhibition of human TK10 cells; method in brief: as §3
UO-31 = assay: Growth inhibition of human UO31 cells; method in brief: as §3
DU-145 = assay: Growth inhibition of human DU145 cells; method in brief: as §2
[3] = read-out: LC50 (the source's name)

CC1(C)Nc2ccc3c(c2N1)C(=O)c1ccccc1C3=O
growth at 10 µM (MDA-MB-468): 77.2%
growth at 10 µM (IGROV-1): -2.8%
growth at 10 µM (RXF 393 [1]): 85.1%

O=C1c2ccccc2C(=O)c2c1ccc1nsnc21
GI50 (MDA-MB-231): 1.75 µM
LC50 (concentration killing 50% of cells) (MDA-MB-231): > 100 µM
TGI (MDA-MB-231): 5.9 µM
GI50 (BT-549): 1.63 µM
LC50 (BT-549): 6.01 µM
TGI (BT-549): 3.13 µM
growth at 10 µM (MDA-MB-468): -73.2%
growth at 10 µM (IGROV-1): -88.3%
growth at 10 µM (RXF 393 [1]): 20.1%
GI50 (K562): 1.92 µM
LC50 (K562): 41.2 µM
TGI (K562): 15.9 µM
GI50 (MOLT-4): 0.49 µM
TGI (MOLT-4): 1.84 µM
CC50 (MOLT-4; [3]): 4.71 µM
GI50 (A549): 14.7 µM
TGI (A549): 36.6 µM
CC50 (A549; [3]): 91 µM
GI50 (EKVX): 1.55 µM
TGI (EKVX): 3.45 µM
CC50 (EKVX; [3]): 7.66 µM
GI50 (HOP-92): 2.52 µM
TGI (HOP-92): 6.64 µM
CC50 (HOP-92; [3]): > 100 µM
GI50 (NCI-H226): 4.48 µM
TGI (NCI-H226): 21.6 µM
CC50 (NCI-H226; [3]): 63.7 µM
GI50 (NCI-H23): 1.44 µM
TGI (NCI-H23): 6.04 µM
CC50 (NCI-H23; [3]): > 100 µM
GI50 (NCI-H460): 3.27 µM
TGI (NCI-H460): 14.3 µM
CC50 (NCI-H460; [3]): 47.3 µM
GI50 (HCC 2998): 16.4 µM
TGI (HCC 2998): 33.1 µM
CC50 (HCC 2998; [3]): 66.6 µM
GI50 (HCT-116): 1.93 µM
TGI (HCT-116): 5.4 µM
CC50 (HCT-116; [3]): > 100 µM
GI50 (HT-29): 13.4 µM
TGI (HT-29): 50.4 µM
CC50 (HT-29; [3]): > 100 µM
GI50 (KM12): 1.96 µM
TGI (KM12): 5.54 µM
CC50 (KM12; [3]): 59.7 µM
GI50 (SW-620): 1.79 µM
TGI (SW-620): 3.5 µM
CC50 (SW-620; [3]): 6.84 µM
GI50 (SF-268): 2.17 µM
TGI (SF-268): 5.77 µM
CC50 (SF-268; [3]): 27.7 µM
GI50 (SF-295): 1.9 µM
TGI (SF-295): 4.04 µM
CC50 (SF-295; [3]): 8.56 µM
GI50 (SF-539): 1.46 µM
TGI (SF-539): 2.94 µM
CC50 (SF-539; [3]): 5.91 µM
GI50 (SNB-19): 2.28 µM
TGI (SNB-19): 5.82 µM
CC50 (SNB-19; [3]): 26 µM
GI50 (SNB-75): 2.03 µM
TGI (SNB-75): 5.2 µM
CC50 (SNB-75; [3]): 18.6 µM
GI50 (LOX IMVI): 0.82 µM
TGI (LOX IMVI): 2.13 µM
CC50 (LOX IMVI; [3]): 4.86 µM
GI50 (M14): 2.15 µM
TGI (M14): 4.85 µM
CC50 (M14; [3]): > 100 µM
GI50 (SK-MEL-2): 1.68 µM
TGI (SK-MEL-2): 4.22 µM
CC50 (SK-MEL-2; [3]): 22.5 µM
GI50 (SK-MEL-28): 1.85 µM
TGI (SK-MEL-28): 3.38 µM
CC50 (SK-MEL-28; [3]): 6.18 µM
GI50 (UACC-62): 1.45 µM
TGI (UACC-62): 2.9 µM
CC50 (UACC-62; [3]): 5.79 µM
GI50 (OVCAR-3): 0.55 µM
TGI (OVCAR-3): 2.46 µM
CC50 (OVCAR-3; [3]): 11.1 µM
GI50 (OVCAR-5): 1.91 µM
TGI (OVCAR-5): 4.11 µM
CC50 (OVCAR-5; [3]): 8.84 µM
GI50 (OVCAR-8): 1.66 µM
TGI (OVCAR-8): 4.68 µM
CC50 (OVCAR-8; [3]): 59.8 µM
GI50 (NCI/ADR-RES): 1.86 µM
TGI (NCI/ADR-RES): 12.6 µM
CC50 (NCI/ADR-RES; [3]): > 100 µM
GI50 (SK-OV-3): 7.71 µM
TGI (SK-OV-3): 22.5 µM
CC50 (SK-OV-3; [3]): 53.4 µM
GI50 (ACHN): 1.46 µM
TGI (ACHN): 2.77 µM
CC50 (ACHN; [3]): 5.27 µM
GI50 (CAKI-1): 1.61 µM
TGI (CAKI-1): 2.96 µM
CC50 (CAKI-1; [3]): 5.44 µM
GI50 (RXF 393 [2]): 1.75 µM
TGI (RXF 393 [2]): 4.4 µM
CC50 (RXF 393 [2]; [3]): 14.6 µM
GI50 (SN12C): 1.33 µM
TGI (SN12C): 3.17 µM
CC50 (SN12C; [3]): 7.56 µM
GI50 (TK-10): 2.85 µM
TGI (TK-10): 10.9 µM
CC50 (TK-10; [3]): 50.4 µM
GI50 (UO-31): 1.62 µM
TGI (UO-31): 3.12 µM
CC50 (UO-31; [3]): 6.01 µM
GI50 (DU-145): 1.67 µM
TGI (DU-145): 3.24 µM
CC50 (DU-145; [3]): 6.27 µM
